According to PMC3104004 (European Journal of Nuclear Medicine and Molecular Imaging, 2011):

Tests used:
[1] = tested on: kidney of PC-3-bearing mice; conditions: PC-3-bearing athymic mice, 30 min after injection; ref 26 (Zheng et al.); cited from earlier work
[2] = tested on: VCaP tumour and preselected organs; test: Ex vivo biodistribution in VCaP tumour-bearing mice; parameters: species or system male NMRI nu/nu mice; conditions: 30 min after injection, 100 μl iv
How it was run: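 Done after PET. VCaP-bearing mice killed 60 min after i.v. tail-vein 68Ga-labelled bombesin-analogue tracer (300 pmol, 1.5–0.5 MBq), or 30 min after 18F-choline tracer (100 μl, 8.1–1.2 MBq). Gamma-counted: tumour, liver, heart, blood, muscle, tail, kidneys, pancreas and colon. %ID/g corrected for activity left in the tail; mean ± SD, four mice per tracer; unpaired t-test.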

[3] = tested on: human prostate VCaP xenografts; test: Dynamic PET scanning with quantitative VOI analysis in VCaP tumour-bearing mice; type: in vivo, male NMRI nu/nu mice
How it was run: (§1)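 Male NMRI nu/nu mice, 6–7 weeks old, inoculated s.c. in the right shoulder with ~5×10^6 VCaP or PC-3 cells in PBS. Under isoflurane/oxygen, prone, on a microPET with a heating mat. Test tracer 100 μl (8.1–1.2 MBq) given by tail-vein cannula; dynamic full-body scan for 20 min from injection. Tumour VOIs drawn manually, averaged over two analysts. %ID/g = VOI activity/injected dose ×100; steady-state taken from last 10 min; median, IQR; Mann-Whitney U.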

PC-3 tumours = test: Dynamic PET scanning with quantitative VOI analysis in PC-3 tumour-bearing mice; type: in vivo, male NMRI nu/nu mice; conditions: tail vein injection 100 μl; last 10 min of 20 min scan; N = 3
How it was run: as §1

Structure (SMILES)	kidney uptake [1] [%ID/g]	uptake in blood ([2]; VCaP-bearing mice, N = 4) [%ID/g tissue]	uptake in heart ([2]; VCaP-bearing mice, N = 4) [%ID/g tissue]	uptake in kidneys ([2]; VCaP-bearing mice, N = 4) [%ID/g]	uptake in liver ([2]; VCaP-bearing mice, N = 4) [%ID/g tissue]	uptake in muscle ([2]; VCaP-bearing mice, N = 4) [%ID/g tissue]	uptake in pancreas (GRPR-positive) ([2]; VCaP-bearing mice, N = 4) [%ID/g]	VCaP tumour uptake (biodistribution) ([2]; ex vivo counting) [%ID/g]	time at which tumour uptake reached a plateau phase ([3]; dynamic PET, VCaP tumour, after injection)	VCaP tumour uptake determined from PET at steady-state (plateau phase) ([3]; tail vein injection 100 μl, 8.1–1.2 MBq, 10–20 min after injection, N = 8) [%ID/g]	PC-3 tumour uptake from PET (plateau phase) (PC-3 tumours) [%ID/g]
C[N+](C)([11CH3])CCO [^11C-choline]	5.1 ± 1.8	–	–	–	–	–	–	–	–	–	–
C[N+](C)(C[18F])CCO [^18F-FCH, N-[^18F]-fluoromethyl-N-(2-hydroxyethyl)-N,N-dimethylammonium]	–	0.8 ± 0.1	4.7 ± 0.5	35.7 ± 4.1	13.0 ± 1.7	0.9 ± 0.2	3.6 ± 1.0	2.1 ± 0.4	less than 10 min	1.6 ± 0.5	1.2 ± 0.3
